Experimental data reported in ChEMBL document CHEMBL1147861, “SAR studies on a novel series of human cytomegalovirus primase inhibitors” (Bioorg Med Chem Lett, 2007).

Tests used:
[1] = tested on: Human betaherpesvirus 5; assay: Antiviral activity against HCMV infected HFF cells after 5 days by dot blot assay; format: functional, organism-based
Procedure, shortened: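 HFF fibroblasts infected with luciferase-expressing recombinant CMV (rCMVLUC), then cultured 5 days across a range of drug concentrations. Viral DNA harvested, immobilized on membrane, hybridized with radiolabeled CMV-specific probe. IC50 = concentration giving 50% reduction of membrane-bound radioactivity relative to vehicle-only infected cells.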

[2] = Bioavailability in rat at 2 mg/kg, po; format: ADME, organism-based; settings: in vivo
[3] = tested on: Human betaherpesvirus 5; assay: Antiviral activity against HCMV infected HFF cells after 5 to 7 days by viral yield assay; format: functional
Procedure, shortened: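 rCMVLUC-infected HFF cells incubated 5–7 days with varying drug concentrations; viral yield determined by immunofluorescence using human anti-HCMV antiserum.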

[4] = Cytotoxicity against HFF cells by alamar blue assay; format: cell-based; settings: human
Procedure, shortened: (§1)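 Cells seeded and exposed to a range of compound concentrations; Alamar blue added at 0, 24, 48 and 72 h, fluorescence read after further 3 h incubation. IC50 = concentration inhibiting cell growth by 50%.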

[5] = Cytotoxicity against human Jurkat cells by alamar blue assay; format: cell-based; procedure, shortened: as §1
[6] = Cytotoxicity against human bone marrow cells assessed as inhibition of CFU-GM formation after 15 days; format: cell-based, Bone marrow cell
Procedure, shortened: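 Human bone marrow cells washed in IMDM–2% FBS, viable nucleated/mononuclear cells counted, adjusted to 10⁶ cells/mL, drug added, diluted 1:10 in methylcellulose medium and plated. After 15 days at 37 °C, humid 5% CO₂, CFU-GM colonies counted microscopically; IC50 = concentration halving colony formation.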

[7] = Oral bioavailability in rat; format: ADME, organism-based; settings: in vivo
[8] = Clearance in rat; format: ADME, organism-based; settings: in vivo
[9] = Human betaherpesvirus 5, HFF, 120 h

| Structure (SMILES) | IC50 [1, 9] | also measured |
| --- | --- | --- |
| COc1cccc(CNc2nc(C)c([N+](=O)[O-])c(-n3ccnc3C)n2)c1 | 0.3 µM | – |
| Cc1nc(NCc2ccc(F)cc2Cl)nc(-n2ccnc2C)c1[N+](=O)[O-] | 0.25 µM | – |
| Cc1nc(NCc2cccc(OC(F)(F)F)c2)nc(-n2ccnc2C)c1[N+](=O)[O-] | 0.3 µM | – |
| Cc1ccccc1CNc1nc(C)c([N+](=O)[O-])c(-n2ccnc2C)n1 | 0.2 µM | – |
| Cc1nc(NCc2cc(C(F)(F)F)cc(C(F)(F)F)c2)nc(-n2ccnc2C)c1[N+](=O)[O-] | 15 µM | – |
| Cc1nc(N)nc(-n2ccnc2C)c1[N+](=O)[O-] | 2 µM | bioavailability [2]: 59% |
| Cc1nc(NCc2ccc(C(F)(F)F)cc2)nc(-n2ccnc2C)c1[N+](=O)[O-] | 0.2 µM | – |
| CCS(=O)(=O)CCNc1nc(C)c([N+](=O)[O-])c(-n2ccnc2C)n1 | 1.3 µM | – |
| Cc1nc(NCc2ccccc2OC(F)(F)F)nc(-n2ccnc2C)c1[N+](=O)[O-] | 0.2 µM | – |
| Cc1nc(NCc2cccc(F)c2)nc(-n2ccnc2C)c1[N+](=O)[O-] | 0.25 µM | – |
| Cc1nc(NCC2CCCCO2)nc(-n2ccnc2C)c1[N+](=O)[O-] (stereo not given) | 4 µM | – |
| Cc1nc(NCc2ccc(F)cc2)nc(-n2ccnc2C)c1[N+](=O)[O-] | 0.15 µM | – |
| CCSCCNc1nc(C)c([N+](=O)[O-])c(-n2ccnc2C)n1 | 0.2 µM | – |
| Cc1nc(NCc2ccc(Cl)c(Cl)c2)nc(-n2ccnc2C)c1[N+](=O)[O-] | 0.2 µM | – |
| Cc1nc(NC(C)CCC(C)C)nc(-n2ccnc2C)c1[N+](=O)[O-] (stereo not given) | 2.3 µM | – |
| COCCCNc1nc(C)c([N+](=O)[O-])c(-n2ccnc2C)n1 | 2.3 µM | – |
| Cc1nc(NC(C)CCc2ccccc2)nc(-n2ccnc2C)c1[N+](=O)[O-] (stereo not given) | 0.35 µM | – |

| Structure (SMILES) | IC50 [1, 9] | also measured |
| --- | --- | --- |
| Cc1nc(NCc2ccccn2)nc(-n2ccnc2C)c1[N+](=O)[O-] | 0.5 µM | – |
| Cc1nc(NCc2cc(F)ccc2F)nc(-n2ccnc2C)c1[N+](=O)[O-] | 0.15 µM | – |
| CCC(C)Nc1nc(C)c([N+](=O)[O-])c(-n2ccnc2C)n1 (stereo not given) | 0.5 µM | – |
| Nc1ccn(C[C@@H](CO)OCP(=O)(O)O)c(=O)n1.O.O [CIDOFOVIR] | 0.35 µM | EC99.9 [3]: 0.9 µM; CC50 [4]: 100 µM; CC50 [5]: 100 µM; CC50 at 360 h [6]: 6 µM |
| Cc1nc(NCCC(C)C)nc(-n2ccnc2C)c1[N+](=O)[O-] | 0.3 µM | – |
| Cc1nc(N[C@@H]2COC[C@@H]2C)nc(-n2ccnc2C)c1[N+](=O)[O-].Cl | – | IC50 ([1]; hff): 0.13 µM; bioavailability [7]: 21%; clearance [8]: 23.3 mL/min/kg; EC99.9 [3]: 0.4 µM; CC50 [4]: 100 µM; CC50 [5]: 50 µM; CC50 at 360 h [6]: 50 µM |
| Cc1nc(NC(C)CC(C)C)nc(-n2ccnc2C)c1[N+](=O)[O-] (stereo not given) | 0.13 µM | – |
| Cc1nc(NCc2ccc(F)c(F)c2)nc(-n2ccnc2C)c1[N+](=O)[O-] | 0.4 µM | – |
| Cc1nc(NCc2cccnc2)nc(-n2ccnc2C)c1[N+](=O)[O-] | 0.8 µM | – |
| Nc1nc2c(ncn2COC(CO)CO)c(=O)[nH]1 [GANCICLOVIR] | 1 µM | EC99.9 [3]: 5 µM; CC50 [4]: > 100 µM; CC50 [5]: > 100 µM; CC50 at 360 h [6]: 30 µM |
| Cc1nc(NCc2ccc(C(F)(F)F)cc2F)nc(-n2ccnc2C)c1[N+](=O)[O-] | 0.2 µM | – |
| Cc1nc(NCc2cccc(Cl)c2Cl)nc(-n2ccnc2C)c1[N+](=O)[O-] | 0.2 µM | – |
| COCC(C)Nc1nc(C)c([N+](=O)[O-])c(-n2ccnc2C)n1 (stereo not given) | 0.9 µM | – |
| Cc1nc(NCc2ccc(Cl)cc2)nc(-n2ccnc2C)c1[N+](=O)[O-] | 0.3 µM | – |
| Cc1ccc(CNc2nc(C)c([N+](=O)[O-])c(-n3ccnc3C)n2)cc1 | 1.6 µM | – |
| Cc1cccc(CNc2nc(C)c([N+](=O)[O-])c(-n3ccnc3C)n2)c1 | 0.5 µM | – |

Continued, in another order:

| IC50 [1, 9] | Structure (SMILES) | also measured |
| --- | --- | --- |
| 1 µM | Cc1nc(NCC2CCCO2)nc(-n2ccnc2C)c1[N+](=O)[O-] (stereo not given) | – |
| 0.08 µM | Cc1nc(NC2CCCCC2C)nc(-n2ccnc2C)c1[N+](=O)[O-] (stereo not given) | – |
| 0.09 µM | CC[C@H]1CCCC[C@@H]1Nc1nc(C)c([N+](=O)[O-])c(-n2ccnc2C)n1 | – |
| 0.7 µM | Cc1nc(N[C@H]2CCCC[C@H]2C)nc(-n2ccnc2C)c1[N+](=O)[O-] | – |
| 1 µM | CCNc1nc(C)c([N+](=O)[O-])c(-n2ccnc2C)n1 | – |
| 0.15 µM | Cc1nc(NC2CCC[C@@H](C)C2)nc(-n2ccnc2C)c1[N+](=O)[O-] (stereo not given in full) | – |
| 2 µM | Cc1nc(N[C@H]2CCS(=O)(=O)[C@@H]2C)nc(-n2ccnc2C)c1[N+](=O)[O-] | – |
| 0.1 µM | Cc1nc(N[C@H]2CCCC[C@@H]2C)nc(-n2ccnc2C)c1[N+](=O)[O-] | – |
| 0.15 µM | Cc1nc(NC2CCC[C@H](C)C2)nc(-n2ccnc2C)c1[N+](=O)[O-] (stereo not given in full) | – |
| 0.5 µM | Cc1nc(NC2CCCC2C)nc(-n2ccnc2C)c1[N+](=O)[O-] (stereo not given) | – |
| 0.1 µM | Cc1nc(NC2CCC(C)C2)nc(-n2ccnc2C)c1[N+](=O)[O-] (stereo not given) | – |
| 0.15 µM | Cc1nc(N[C@@H]2COC[C@@H]2C)nc(-n2ccnc2C)c1[N+](=O)[O-] | – |
| 0.4 µM | Cc1nc(NC[C@@H]2OCCC[C@H]2C)nc(-n2ccnc2C)c1[N+](=O)[O-] | – |
| 0.7 µM | Cc1nc(NC2CCCOC2C)nc(-n2ccnc2C)c1[N+](=O)[O-] (stereo not given) | – |
| 0.25 µM | Cc1nc(NC2CCSC2)nc(-n2ccnc2C)c1[N+](=O)[O-] (stereo not given) | – |
| 0.3 µM | Cc1nc(NCC2OCCC2C)nc(-n2ccnc2C)c1[N+](=O)[O-] (stereo not given) | – |
| 0.2 µM | Cc1nc(NC2CCC(C)CC2)nc(-n2ccnc2C)c1[N+](=O)[O-] (stereo not given) | – |
| 0.2 µM | Cc1nc(N[C@H]2COC[C@H]2C)nc(-n2ccnc2C)c1[N+](=O)[O-] | – |
| 0.4 µM | Cc1nc(NC2CCSCC2)nc(-n2ccnc2C)c1[N+](=O)[O-] | – |
| 0.3 µM | Cc1nc(N[C@H]2CC=CC[C@@H]2C)nc(-n2ccnc2C)c1[N+](=O)[O-] | – |
| > 5 µM | Cc1nc(NC2CCS(=O)(=O)CC2)nc(-n2ccnc2C)c1[N+](=O)[O-] | – |
| 1.5 µM | Cc1nc(N[C@H]2CC=CC[C@H]2C)nc(-n2ccnc2C)c1[N+](=O)[O-] | – |
| 0.1 µM | CC[C@@H]1CC=CC[C@@H]1Nc1nc(C)c([N+](=O)[O-])c(-n2ccnc2C)n1 | – |
| 0.6 µM | Cc1nc(NC2CCCC2)nc(-n2ccnc2C)c1[N+](=O)[O-] | – |
| 0.12 µM | Cc1nc(NCC2CCCCC2)nc(-n2ccnc2C)c1[N+](=O)[O-] | – |
| 3 µM | Cc1nc(NC2CCOCC2)nc(-n2ccnc2C)c1[N+](=O)[O-] | – |
| 0.2 µM | Cc1nc(NC2CCCCC2)nc(-n2ccnc2C)c1[N+](=O)[O-] | – |
| 0.5 µM | Cc1nc(N[C@@H]2CCO[C@@H]2C)nc(-n2ccnc2C)c1[N+](=O)[O-] | – |
| 0.6 µM | Cc1nc(N[C@@H]2CCO[C@H]2C)nc(-n2ccnc2C)c1[N+](=O)[O-] | – |
| 0.13 µM | Cc1nc(N[C@H]2CCOC[C@@H]2C)nc(-n2ccnc2C)c1[N+](=O)[O-] | bioavailability [7]: 57%; clearance [8]: 36.7 mL/min/kg |
